Only a selection was taken, and hits are over-represented in it overall.
HUVEC prolif 384 – inhibitors of human endothelial cell proliferation | HUVEC proliferation, CellTiter-Glo luminescence, 72 h; active compounds read low | viability, % at 10 µM (by protocol) | 1.1% of 86,000 active;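 active means viability at or below 30%; inactive means viability above 30%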;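 further: 100% = median luminescence of DMSO-only cell control wells on each plate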
HCT116 PTEN-null – PTEN-deleted cell growth suppression; HCT116 PTEN-null viability, CellTiter-Glo, 60 h; active compounds read low; viability, % at 10 µM; 1.2% of 140,000 active; AID 827;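 active means viability at or below a set limit, 4 SD under the median of all tested compounds, cut at about 3.7% in these data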;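 further: PTEN knockout HCT116 line with beta catenin targeted HCT116 as companion control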
bCat KO growth – beta-catenin-lacking colon tumor cell growth suppression; HCT116 beta-catenin knockout viability, CellTiter-Glo, 60 h; active compounds read low; viability, % at 10 µM; 1.5% of 140,000 active; AID 818;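 active means viability at or under a set limit, the compound median less 4 SD, cut at about 6% in these data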;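 further: 0% = Hyamine 1622 control at 20 µM and 100% = untreated cell control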
H69AR growth 86K – blocks growth of human H69AR lung tumor cells; H69AR lung tumor viability, ATP luminescence, 72 h; active compounds read low; viability, % at 10 µM; 6% of 85,000 active;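 active means viability at or below 40%; inactive means viability above 40%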;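 further: multidrug resistant small cell line overexpressing MRP-1 efflux transporter; 100% = mean luminescence of untreated control wells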
Lung fibro prol – blocks proliferation of human lung fibroblasts; LL 47 human lung fibroblast viability, ATP luminescence; active compounds read low; viability, % at 10 µM; 1.1% of 85,000 active; AID 719;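 active means viability at or below 50% in the single dose screen; inactive means viability above 50%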;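 further: compound exposure lasted 72 h before the ATP readout; 100% = median luminescence of untreated cell-only wells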
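Assay system: human lung fibroblast line LL 47, low passage. Input: 1,150 fibroblasts seeded per well. Times: overnight cell rest, 72 h compound treatment at 37 °C. Evaluation: % viability of median cell-only signal. Technique: luminescent ATP detection, CellTiter-Glo. Control set: cell-only wells, no compound.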
The depositor's hits bear a star.

How did CCOc1cc(/C=C\[N+](=O)[O-])ccc1OCC(=O)Nc1ccccc1C do in these assays?
HCT116 PTEN-null: 1.9*; bCat KO growth: 2.1*

What do the screens show for `Nc1c(C(=O)Nc2ccc3c(c2)OCCO3)nnn1CCc1ccccc1`?
HUVEC prolif 384: 63; HCT116 PTEN-null: 30; bCat KO growth: 40; H69AR growth 86K: 37*; Lung fibro prol: 41*

How did C=CCCCCCCCCC(=O)NN do in these assays?
HCT116 PTEN-null: 91; bCat KO growth: 83

How did COc1ccc(C2NC(=O)NC3=C2CCc2ccccc23)cc1 (stereo not drawn) do in these assays?
HUVEC prolif 384: 80; HCT116 PTEN-null: 25; bCat KO growth: 37; H69AR growth 86K: 24*; Lung fibro prol: 84

Results for Cc1noc(C)c1CSc1nc2[nH]ncc2c(=O)n1-c1ccccc1 ?
HCT116 PTEN-null: 19; bCat KO growth: 17

What do the screens show for `Oc1ccc(Nc2nc3ccccc3nc2Nc2ccc(O)cc2)cc1`?
HUVEC prolif 384: 32; HCT116 PTEN-null: 1.6*; bCat KO growth: 1.8*; H69AR growth 86K: 2.3*; Lung fibro prol: 4.0*

How did CCCCOc1ccc(C(=O)NNC(=S)NC(=O)CC)cc1 do in these assays?
HCT116 PTEN-null: 5; bCat KO growth: 4.5*

Results for CCCCNC(=O)c1sc2nc(C)cc(COC)c2c1-n1cccc1 ?
HUVEC prolif 384: 99; HCT116 PTEN-null: 88; bCat KO growth: 85; H69AR growth 86K: 35*; Lung fibro prol: 101

What do the screens show for `Cc1cc(C)[n+](-c2ccc(C(C)C)cc2)c2[nH]c(=O)[nH]c(=O)c12`?
HCT116 PTEN-null: 89; bCat KO growth: 92

How did COc1cccc(N(C(=O)c2cnccn2)C(C(=O)NC2CCCCC2)c2ccc(Cl)cc2)c1 (stereo not drawn) do in these assays?
HUVEC prolif 384: 91; HCT116 PTEN-null: 94; bCat KO growth: 92; H69AR growth 86K: 93; Lung fibro prol: 93

How did CC(C)(C)c1cc(C(c2cccnc2)N2CCN(CCO)CC2)cc(C(C)(C)C)c1O (stereo not drawn) do in these assays?
HUVEC prolif 384: 2.2*; HCT116 PTEN-null: 1.7*; bCat KO growth: 1.7*; H69AR growth 86K: 2.2*; Lung fibro prol: 2.8*

What do the screens show for `CCCN1C(=O)C(O)(C2CC(=O)CC(C)(C)O2)c2ccccc21` (stereo not drawn)?
HUVEC prolif 384: 88; HCT116 PTEN-null: 12; bCat KO growth: 11; H69AR growth 86K: 23*; Lung fibro prol: 76

What do the screens show for `COc1ccc(C2CC3(CC(C)(C)NC(SC)=N3)Oc3cc(O)cc(C)c32)cc1` (stereo not drawn)?
HCT116 PTEN-null: 12; bCat KO growth: 10

Results for O=C(CSc1nnnn1-c1ccc2c(c1)OCO2)NCc1ccccc1 ?
HUVEC prolif 384: 56; HCT116 PTEN-null: 34; bCat KO growth: 35; H69AR growth 86K: 19*; Lung fibro prol: 82

How did C=CCNC(=O)C1CC(c2cccc(OC)c2)=NO1 (stereo not drawn) do in these assays?
HUVEC prolif 384: 94; HCT116 PTEN-null: 61; bCat KO growth: 65; H69AR growth 86K: 2.8*; Lung fibro prol: 96

Results for CCNC(=S)NNC(=O)CCn1cc(C)cn1 ?
HCT116 PTEN-null: 99; bCat KO growth: 90

Results for CCN1/C(=C2\SC(=S)N(Cc3ccccc3)C2=O)Sc2ccccc21 ?
HCT116 PTEN-null: 91; bCat KO growth: 88

What do the screens show for `Cc1cc(C)c(NC(=O)C(C)c2cccc(C(=O)c3ccccc3)c2)c(C)c1` (stereo not drawn)?
HCT116 PTEN-null: 43; bCat KO growth: 39

What do the screens show for `CCN=C1SC(C(=O)Nc2cccc(Br)c2)CC(=O)N1CC` (stereo not drawn)?
HCT116 PTEN-null: 86; bCat KO growth: 81

What do the screens show for `S=C(Nc1ccccc1)Nc1nc2ccccc2n1CCOc1ccc(Br)cc1`?
HCT116 PTEN-null: 2.1*; bCat KO growth: 1.6*

What do the screens show for `O=C(NCC12CC3CC(CC(C3)C1)C2)c1cc2n(n1)C(C(F)(F)F)CC(c1ccco1)N2` (stereo not drawn)?
HUVEC prolif 384: 55; HCT116 PTEN-null: 33; bCat KO growth: 35; H69AR growth 86K: 34*; Lung fibro prol: 78

Results for CC(C)COc1ccc(C(=O)Nc2ccc(SC(F)F)cc2)cc1 ?
HCT116 PTEN-null: 93; bCat KO growth: 83

What do the screens show for `Cn1cnnc1Sc1ccc(C(=O)NCCC23CC4CC(CC(C4)C2)C3)cc1[N+](=O)[O-]`?
HCT116 PTEN-null: 74; bCat KO growth: 83

Results for CC(=O)Nc1ccccc1-c1nnc(SCc2ccccc2Cl)[nH]c1=O ?
HUVEC prolif 384: 106; HCT116 PTEN-null: 95; bCat KO growth: 98; H69AR growth 86K: 100; Lung fibro prol: 100

Results for Cc1nn(-c2ccc(F)cc2)c(C)c1NS(=O)(=O)c1ccc2ccccc2c1 ?
HUVEC prolif 384: 77; HCT116 PTEN-null: 52; bCat KO growth: 62; H69AR growth 86K: 36*; Lung fibro prol: 96

What do the screens show for `CC(=O)c1ccc(NC(=O)c2cc(Cl)sc2Cl)cc1`?
HCT116 PTEN-null: 94; bCat KO growth: 90

Results for COc1ccc(C2c3ccc4ccccc4c3Oc3ncn(Cc4ccco4)c(=N)c32)cc1OC (stereo not drawn) ?
HCT116 PTEN-null: 0.9*; bCat KO growth: 1.7*

What do the screens show for `CCc1cccc2c(C(=O)COC(=O)c3nn(C)c(=O)c4ccccc34)c[nH]c12`?
HUVEC prolif 384: 94; HCT116 PTEN-null: 91; bCat KO growth: 101; H69AR growth 86K: 81; Lung fibro prol: 104

How did COc1cc(/C=c2\s/c(=C(/C#N)C(=O)N3CCCC3)n(-c3ccccc3)c2=O)ccc1O do in these assays?
HUVEC prolif 384: 12*; HCT116 PTEN-null: 28; bCat KO growth: 64; H69AR growth 86K: 10*; Lung fibro prol: 77

Results for COC(=O)[C@H](Cc1ccccc1)NC(=O)NCCC1=CCCCC1 ?
HUVEC prolif 384: 104; HCT116 PTEN-null: 99; bCat KO growth: 87; H69AR growth 86K: 70; Lung fibro prol: 97

How did Cc1nn2c(NCC(C)C)c3c(nc2c1-c1ccccc1)CCC3 do in these assays?
HUVEC prolif 384: 101; HCT116 PTEN-null: 83; bCat KO growth: 92; H69AR growth 86K: 34*; Lung fibro prol: 88

Results for COc1ccc(OC)c(C(=O)c2ccc(C(=O)Nc3cccc4ccccc34)cc2)c1 ?
HCT116 PTEN-null: 76; bCat KO growth: 80

How did CCCCNS(=O)(=O)c1ccc2nc(-c3cccnc3)cc(C(=O)NC(C)C)c2c1 do in these assays?
HCT116 PTEN-null: 69; bCat KO growth: 68

What do the screens show for `C[n+]1cnc(-c2ccccc2)cc1-c1ccccc1`?
HCT116 PTEN-null: 97; bCat KO growth: 92

What do the screens show for `O=C(NCc1ccco1)c1ccc(COc2cc(Cl)ccc2Cl)cc1`?
HCT116 PTEN-null: 91; bCat KO growth: 93

How did CC1(C)CC(=O)c2c(O)c(-c3ccccc3)c(=O)n(-c3ccccc3)c2C1 do in these assays?
HCT116 PTEN-null: 94; bCat KO growth: 97

What do the screens show for `Cc1nc(Cl)c2c(n1)NC1=C(O2)C(=O)CCC1`?
HCT116 PTEN-null: 99; bCat KO growth: 99

Source: PubChem
